Measured values from ChEMBL document CHEMBL4765453, “Phenanthrolinic analogs of quinolones show antibacterial activity against M. tuberculosis” (Eur J Med Chem, 2020).
In brackets after ≈: the same amount, converted by molar mass.

Columns and labels:
[1] = tested on: Mycobacterium tuberculosis; test: Antitubercular activity against Mycobacterium tuberculosis H37Rv measured after 7 days by resazurin microtiter assay; format: functional; settings: 168 h, time 7 day
Summary of the method: (§1)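 Resazurin microtiter assay with two-fold drug dilutions in complete 7H9 broth. Exponential-phase cells are diluted to a final OD600 of 0.005 in 7H9 without Tween. Incubation is 7 days at 37°C, then 0.01% resazurin is added and plates are held 24 h more. MIC is the lowest concentration preventing the blue-to-pink change. Each MIC is determined three times in duplicate experiments.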

[2] = Solubility of compound in water; format: physicochemical; settings: buffer
[3] = tested on: Mycolicibacterium smegmatis; test: Antibacterial activity against Mycobacterium smegmatis measured after 7 days by resazurin microtiter assay; format: functional; settings: 168 h, time 7 day; summary of the method: as §1
Mycolicibacterium aurum = test: Antibacterial activity against Mycobacterium aurum measured after 7 days by resazurin microtiter assay; format: functional; settings: 168 h, time 7 day; summary of the method: as §1
Mycobacterium marinum = test: Antibacterial activity against Mycobacterium marinum measured after 7 days by resazurin microtiter assay; format: functional; settings: 168 h, time 7 day; summary of the method: as §1
Pseudomonas aeruginosa = test: Antibacterial activity against Pseudomonas aeruginosa measured after 7 days by resazurin microtiter assay; format: functional; settings: 168 h, time 7 day
Acinetobacter baumannii = test: Antibacterial activity against Acinetobacter baumannii measured after 7 days by resazurin microtiter assay; format: functional; settings: 168 h, time 7 day
Klebsiella aerogenes = test: Antibacterial activity against Enterobacter aerogenes measured after 7 days by resazurin microtiter assay; format: functional; settings: 168 h, time 7 day
Enterobacter cloacae = test: Antibacterial activity against Enterobacter cloacae measured after 7 days by resazurin microtiter assay; format: functional; settings: 168 h, time 7 day
Staphylococcus aureus = test: Antibacterial activity against Staphylococcus aureus measured after 7 days by resazurin microtiter assay; format: functional; settings: 168 h, time 7 day
Klebsiella pneumoniae = test: Antibacterial activity against Klebsiella pneumoniae measured after 7 days by resazurin microtiter assay; format: functional; settings: 168 h, time 7 day
Vero = test: Cytotoxicity against African green monkey Vero cells assessed as reduction in cell viability measured after 24 to 48 hrs by Celltiter-glo assay; format: cell-based, Chlorocebus sabaeus; settings: for Activity: chlorocebus sabaeus, vero, time 24-48 hrs
Summary of the method: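 Vero cells are grown in DMEM with 10% FBS and seeded at 25000 cells/well. Compound is added at 1% final DMSO, with 24 and 48 h incubation. ATP is read by CellTiter-Glo luminescence. IC50 is the concentration giving a 50% drop in ATP signal versus the DMSO control.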

Macrophage = test: Cytotoxicity against human macrophages assessed as reduction in cell viability measured after 6 days by Celltiter-glo assay; format: cell-based; settings: 144 h; for Activity: human, macrophage, time 6 day
Summary of the method: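 Infected human macrophages, with or without drug, are incubated 6 days. Viability is checked by visual inspection and by CellTiter-Glo ATP luminescence.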

[4] = tested on: Mycobacterium tuberculosis; test: Antitubercular activity against Mycobacterium tuberculosis H37Rv infected in human macrophages assessed as intracellular bacterial load at 0.5 MIC measured after 6 days (reference value: 5.57 to 6.43 logCFU/ml); format: functional, Macrophage; settings: time 6 day
[5] = tested on: Mycobacterium tuberculosis; test: Antitubercular activity against Mycobacterium tuberculosis H37Rv infected in human macrophages assessed as intracellular bacterial load at MIC measured after 6 days (reference value: 5.57 to 6.43 logCFU/ml); format: functional, Macrophage; settings: time 6 day
[6] = tested on: Mycobacterium tuberculosis; test: Antitubercular activity against Mycobacterium tuberculosis H37Rv infected in human macrophages assessed as intracellular bacterial load at 2 times MIC measured after 6 days (reference value: 5.57 to 6.43 logCFU/ml); format: functional, Macrophage; settings: time 6 day
[7] = tested on: Mycobacterium tuberculosis; test: Antitubercular activity against Mycobacterium tuberculosis H37Rv infected in human macrophages assessed as intracellular bacterial load at 4 times MIC measured after 6 days (reference value: 5.57 to 6.43 logCFU/ml); format: functional, Macrophage; settings: time 6 day
[8] = tested on: Mycobacterium tuberculosis; test: Antitubercular activity against Mycobacterium tuberculosis XDR measured after 7 days by resazurin microtiter assay; format: functional; settings: 168 h, time 7 day; summary of the method: as §1

SMILES: Cn1cc(C(=O)NN)c(=O)c2cc([N+](=O)[O-])c3cccnc3c21
- MIC90 [1]: 20.8 µM (≈ 6.51 µg/mL)
- solubility [2]: Insoluble

SMILES: CCOC(=O)c1c[nH]c2c(ccc3cccnc32)c1=O
- MIC90 [1]: 24 µM (≈ 6.44 µg/mL)
- solubility [2]: Insoluble

SMILES: CCn1cc(C(=O)Nc2ccccc2)c(=O)c2ccc3cccnc3c21
- MIC90 [1]: 312 µM (≈ 107 µg/mL)
- solubility [2]: Insoluble

SMILES: Cn1cc(C(N)=O)c(=O)c2cc([N+](=O)[O-])c3cccnc3c21
- MIC90 [1]: 1.4 µM (≈ 0.418 µg/mL)
- solubility [2]: Insoluble

SMILES: CCOC(=O)c1c[nH]c2c(cc([N+](=O)[O-])c3cccnc32)c1=O
- MIC90 [1]: 329 µM (≈ 103 µg/mL)
- solubility [2]: Insoluble

SMILES: CCOC(=O)c1cn(C)c2c(cc([N+](=O)[O-])c3cccnc32)c1=O
- MIC90 [1]: 1.21 µM (≈ 0.396 µg/mL)
- MIC90 [3]: > 100 µM
- MIC90 (Mycolicibacterium aurum): > 100 µM
- MIC90 (Mycobacterium marinum): 0.15 µM (≈ 0.0491 µg/mL)
- MIC90 (Pseudomonas aeruginosa): > 100 µM
- MIC90 (Acinetobacter baumannii): > 100 µM
- MIC90 (Klebsiella aerogenes): 309 µM (≈ 101 µg/mL)
- MIC90 (Enterobacter cloacae): > 275 µM
- MIC90 (Staphylococcus aureus): > 275 µM
- MIC90 (Klebsiella pneumoniae): > 275 µM
- IC50 (Vero; Chlorocebus sabaeus, Vero): > 50 mg/L
- IC50 (Macrophage; Homo sapiens, Macrophage): > 50 mg/L
- Activity [4]: 4.22 log10CFU/ml
- Activity [5]: 3.63 log10CFU/ml
- Activity [6]: 3.45 log10CFU/ml
- Activity [7]: 3.06 log10CFU/ml
- MIC90 [8]: 1.21 µM (≈ 0.396 µg/mL)
- solubility [2]: Insoluble

SMILES: CCOC(=O)c1cn(CC)c2c(cc(Br)c3cccnc32)c1=O
- MIC90 [1]: 318 µM (≈ 119 µg/mL)
- solubility [2]: Insoluble

SMILES: NCC[C@H](O)C(=O)N[C@@H]1C[C@H](N)[C@@H](O[C@H]2O[C@H](CN)[C@@H](O)[C@H](O)[C@H]2O)[C@H](O)[C@H]1O[C@H]1O[C@H](CO)[C@@H](O)[C@H](N)[C@H]1O [AMIKACIN]
- MIC90 [1]: 1.83 µM (≈ 1.07 µg/mL)
- MIC90 [3]: 0.46 µM (≈ 0.269 µg/mL)
- MIC90 (Mycolicibacterium aurum): 1.83 µM (≈ 1.07 µg/mL)
- MIC90 (Mycobacterium marinum): 3.66 µM (≈ 2.14 µg/mL)
- MIC90 (Pseudomonas aeruginosa): 3.66 µM (≈ 2.14 µg/mL)
- MIC90 (Acinetobacter baumannii): 14.6 µM (≈ 8.57 µg/mL)

SMILES: O=C(O)c1c[nH]c2c(ccc3cccnc32)c1=O
- MIC90 [1]: 112 µM (≈ 27 µg/mL)
- solubility [2]: Insoluble

SMILES: CCOC(=O)c1c[nH]c2c(ccc3ccc[n+]([O-])c32)c1=O
- MIC90 [1]: 204 µM (≈ 58 µg/mL)
- solubility [2]: Insoluble

SMILES: CCn1cc(C(=O)O)c(=O)c2cc(Br)c3cccnc3c21
- MIC90 [1]: 9.39 µM (≈ 3.26 µg/mL)
- solubility [2]: Insoluble

SMILES: CCn1cc(C(=O)O)c(=O)c2ccc(C)nc21 [NALIDIXIC ACID]
- MIC [1]: > 50 µM

SMILES: CCn1cc(C(=O)NN)c(=O)c2cc([N+](=O)[O-])c3cccnc3c21
- MIC90 [1]: 9.84 µM (≈ 3.22 µg/mL)
- solubility [2]: Insoluble

SMILES: CCOC(=O)c1cn(CC)c2c(cc([N+](=O)[O-])c3cccnc32)c1=O
- MIC90 [1]: 4.99 µM (≈ 1.7 µg/mL)
- MIC90 [3]: > 100 µM
- MIC90 (Mycolicibacterium aurum): > 100 µM
- MIC90 (Mycobacterium marinum): 0.61 µM (≈ 0.208 µg/mL)
- MIC90 (Pseudomonas aeruginosa): > 100 µM
- MIC90 (Acinetobacter baumannii): > 100 µM
- MIC90 (Klebsiella aerogenes): 314 µM (≈ 107 µg/mL)
- MIC90 (Enterobacter cloacae): > 275 µM
- MIC90 (Staphylococcus aureus): 19.6 µM (≈ 6.69 µg/mL)
- MIC90 (Klebsiella pneumoniae): > 275 µM
- Activity (Vero): Non-Toxic
- Activity (Macrophage): Non-Toxic
- Activity [4]: 4.42 log10CFU/ml
- Activity [5]: 3.59 log10CFU/ml
- Activity [6]: 3.1 log10CFU/ml
- Activity [7]: 3 log10CFU/ml
- MIC90 [8]: 4.99 µM (≈ 1.7 µg/mL)
- solubility [2]: Insoluble

SMILES: CCOC(=O)c1cn(C)c2c(cc(N)c3cccnc32)c1=O
- MIC90 [1]: 92.1 µM (≈ 27.4 µg/mL)
- solubility [2]: Insoluble

SMILES: Cn1cc(C(=O)O)c(=O)c2ccc3cccnc3c21
- MIC90 [1]: 25.8 µM (≈ 6.56 µg/mL)
- solubility [2]: Insoluble

SMILES: CCn1cc(C(N)=O)c(=O)c2cc([N+](=O)[O-])c3cccnc3c21
- MIC90 [1]: 1.25 µM (≈ 0.39 µg/mL)
- solubility [2]: Insoluble

SMILES: CCOC(=O)c1cn(C)c2c(ccc3cccnc32)c1=O
- MIC90 [1]: 182 µM (≈ 51.5 µg/mL)
- solubility [2]: Insoluble

SMILES: CCn1cc(C(=O)O)c(=O)c2cc([N+](=O)[O-])c3cccnc3c21
- MIC90 [1]: 5.84 µM (≈ 1.83 µg/mL)
- MIC90 [3]: 21.4 µM (≈ 6.69 µg/mL)
- MIC90 (Mycolicibacterium aurum): 10.7 µM (≈ 3.34 µg/mL)
- MIC90 (Mycobacterium marinum): 1.3 µM (≈ 0.407 µg/mL)
- MIC90 (Pseudomonas aeruginosa): > 100 µM
- MIC90 (Acinetobacter baumannii): 93.4 µM (≈ 29.2 µg/mL)
- MIC90 (Klebsiella aerogenes): 42.7 µM (≈ 13.4 µg/mL)
- MIC90 (Enterobacter cloacae): > 275 µM
- MIC90 (Staphylococcus aureus): 10.7 µM (≈ 3.34 µg/mL)
- MIC90 (Klebsiella pneumoniae): > 275 µM
- Activity (Vero): Non-Toxic
- Activity (Macrophage): Non-Toxic
- Activity [4]: 4.19 log10CFU/ml
- Activity [5]: 3.69 log10CFU/ml
- Activity [6]: 3.21 log10CFU/ml
- Activity [7]: 3.24 log10CFU/ml
- solubility [2]: Insoluble

SMILES: CCOC(=O)c1cn(C)c2c(cc(Br)c3cccnc32)c1=O
- MIC90 [1]: 290 µM (≈ 105 µg/mL)
- solubility [2]: Insoluble

SMILES: CCn1cc(C(=O)O)c(=O)c2ccc3cccnc3c21
- MIC90 [1]: 47.1 µM (≈ 12.6 µg/mL)
- solubility [2]: Insoluble

SMILES: CO[C@H]1/C=C/O[C@@]2(C)Oc3c(C)c(O)c4c(O)c(c(/C=N/N5CCN(C)CC5)c(O)c4c3C2=O)NC(=O)/C(C)=C\C=C\[C@H](C)[C@H](O)[C@@H](C)[C@@H](O)[C@@H](C)[C@H](OC(C)=O)[C@@H]1C [RIFAMPIN]
- MIC90 [1]: 0.76 µM (≈ 0.625 µg/mL)

SMILES: CCOC(=O)c1c[nH]c2c(ccc3c([N+](=O)[O-])cc[n+]([O-])c32)c1=O
- MIC90 [1]: 39.5 µM (≈ 13 µg/mL)
- solubility [2]: Insoluble

SMILES: CCn1cc(C(=O)Nc2ccccc2)c(=O)c2cc([N+](=O)[O-])c3cccnc3c21
- MIC90 [1]: 275 µM (≈ 107 µg/mL)
- solubility [2]: Insoluble

SMILES: COc1c(N2C[C@@H]3CCCN[C@@H]3C2)c(F)cc2c(=O)c(C(=O)O)cn(C3CC3)c12 [MOXIFLOXACIN]
- MIC90 [1]: 0.77 µM (≈ 0.309 µg/mL)
- Activity [4]: 4.02 log10CFU/ml
- Activity [5]: 3.77 log10CFU/ml
- Activity [6]: 3.93 log10CFU/ml
- Activity [7]: 2.54 log10CFU/ml
- MIC90 [8]: 6.16 µM (≈ 2.47 µg/mL)

SMILES: CCOC(=O)c1cn(CC)c2c(ccc3cccnc32)c1=O
- MIC90 [1]: 170 µM (≈ 50.3 µg/mL)
- solubility [2]: Insoluble

SMILES: CCOC(=O)c1cn(C)c2c(cc(Cl)c3cccnc32)c1=O
- MIC90 [1]: 329 µM (≈ 104 µg/mL)
- solubility [2]: Insoluble

SMILES: CCOC(=O)c1cn(CC)c2c(cc(Cl)c3cccnc32)c1=O
- MIC90 [1]: 166 µM (≈ 55 µg/mL)
- solubility [2]: Insoluble

SMILES: CCOC(=O)c1cn(CC)c2c(cc(N)c3cccnc32)c1=O
- MIC90 [1]: 41.9 µM (≈ 13 µg/mL)
- solubility [2]: Insoluble
